# MEKK2 mut-MEK5: signal of MEK5 binding to mutant human MEKK2 PB1 domain. bead flow cytometry, Alexa488-MEK5 binding to MEKK2 mutant. percent response, % at 10 µM. 0.35% of 290,000 active; in the data active = percent response above about 24%, passing the limit was not always enough
# MEKK2wt PB1 HTS: raises or lowers MEK5 binding to wildtype human MEKK2 PB1 domain | Q9Y2U5 | bead flow cytometry, Alexa488-MEK5 binding to MEKK2 WT; actives lie on both sides | binding response (% of control), % at 10 µM | 1.1% of 290,000 active | AID 1531; in the data active = binding response below about 67% or above about 130%
# MEKK3 PB1 HTS: raises or lowers MEK5 binding to the human MEKK3 PB1 domain. bead-based flow cytometry, Alexa488-MEK5 binding to MEKK3; actives lie on both sides; 0 = blocked by unlabeled MEK5, 100 = vehicle. binding response (% of control), % at 10 µM. 1.4% of 290,000 active;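 active = binding response more than 3 SD above or below the average of its plate-row segment, actives on both sides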;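 note: Alexa488 bead fluorescence after subtracting the streptavidin-only scavenger bead signal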
# Target sequence (Q99759 whole entry, looked up, the tested form may be a part): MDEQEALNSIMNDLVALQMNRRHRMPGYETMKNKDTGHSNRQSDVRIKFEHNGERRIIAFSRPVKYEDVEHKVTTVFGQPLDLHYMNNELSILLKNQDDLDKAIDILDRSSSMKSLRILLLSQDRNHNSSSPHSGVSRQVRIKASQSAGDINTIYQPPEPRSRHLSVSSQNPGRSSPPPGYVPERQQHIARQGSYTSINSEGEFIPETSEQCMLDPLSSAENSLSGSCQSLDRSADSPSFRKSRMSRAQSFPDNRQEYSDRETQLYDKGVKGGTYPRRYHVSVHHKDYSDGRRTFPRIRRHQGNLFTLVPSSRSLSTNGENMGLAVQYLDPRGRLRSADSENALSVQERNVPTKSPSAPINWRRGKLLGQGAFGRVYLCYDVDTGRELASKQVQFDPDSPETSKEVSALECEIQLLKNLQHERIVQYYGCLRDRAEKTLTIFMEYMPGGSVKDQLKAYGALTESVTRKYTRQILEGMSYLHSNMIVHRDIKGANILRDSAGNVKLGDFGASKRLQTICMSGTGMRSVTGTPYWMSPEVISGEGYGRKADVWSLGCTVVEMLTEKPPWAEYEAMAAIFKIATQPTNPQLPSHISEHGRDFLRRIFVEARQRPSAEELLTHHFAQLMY
# VIM-2 inhibitor: inhibitors of Pseudomonas aeruginosa VIM-2 metallo-beta-lactamase; AID 1527; 0.89% of 290,000 active; purified VIM-2, nitrocefin hydrolysis, epi-absorbance fluorescence; inhibition, % at 5.6 µM;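 active = inhibition above the mean of all tested compounds plus 3 SD, cutoff set per screening run, cut at about 7.5% in these data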;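 note: red hydrolysis product quenches plate fluorescence so inhibitors raise well fluorescence; 0% = enzyme with DMSO and 100% = DMSO without enzyme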
# IMP-1 inhibitor: inhibitors of Pseudomonas aeruginosa IMP-1 metallo-beta-lactamase. 0.45% of 290,000 active. purified IMP-1, nitrocefin hydrolysis, epi-absorbance fluorescence. AID 1556. inhibition, % at 5.6 µM;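 active = inhibition above the mean plus 3 SD of all compounds in the same screening run, cut at about 4.5% in these data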;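 note: 0% = IMP-1 with DMSO and 100% = DMSO wells lacking enzyme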
#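 system = purified recombinant IMP-1 beta-lactamase | amount = 0.2 nM IMP-1, as dispensed | medium = HEPES buffer pH 7.1 with ZnSO4 and Brij 35 | times = 25 °C, 15 min preincubation, 25 min reaction | detection = plate fluorescence quenching by hydrolysis product, ex 480/em 530 nm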
# MEKK2wt confirm: raises or lowers MEK5 binding to wildtype human MEKK2, retest | shares compounds with MEKK3 PB1 HTS | bead flow cytometry, Alexa488-MEK5 binding to MEKK2 WT; actives lie on both sides | binding response (% of control), % at 10 µM | 2.4% of 5,900 active; in the data active = binding response below about 16% or above about 210%; inactive = in between
# MEKK2mut confirm: signal of MEK5 binding to mutant human MEKK2, retest; percent response, % at 10 µM; shares compounds with MEKK3 PB1 HTS; 2% of 5,900 active; bead flow cytometry, Alexa488-MEK5 binding to MEKK2 mutant; AID 1893; in the data active = percent response mostly above about 71%, no sharp cut-off; inactive = mostly below about 38%;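 note: higher means compound restores mutant binding toward wildtype level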
# MEKK3 confirm: MEKK3-MEK5 PB1 inhibition, single concentration confirmation; shares compounds with MEKK3 PB1 HTS; bead flow cytometry, Alexa488-MEK5 binding to MEKK3; stronger effect = lower value; binding response (% of control), % at 10 µM; 1.8% of 5,900 active;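 active = binding response below 72% of control, or above a set upper limit, though filed actives all read lower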;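 note: 100% = DMSO only wells and 0% = binding blocked by excess unlabeled MEK5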
# The depositor's hits bear a star; nt = no result shown; [ ] = dose if it differs, or a comment. An excerpt weighted towards active compounds, which were near 3.4% of everything screened.
SMILES,MEKK2 mut-MEK5,MEKK2wt PB1 HTS,MEKK3 PB1 HTS,VIM-2 inhibitor,IMP-1 inhibitor,MEKK2wt confirm,MEKK2mut confirm,MEKK3 confirm
COCc1cc(C)nc(SCC(=O)NCc2ccco2)c1C#N,-5.0,90.0,94.0,-3.1,-3.6,nt,nt,nt
CC1=CC(C)(C)N2C(=O)C(=O)c3cc(OC(=O)c4ccco4)cc1c32,-16.0,78.0,83.0,1.8,0.0,nt,nt,nt
Cc1cc(Nc2ccc(F)c(Cl)c2)n2nc(C)nc2n1,-2.0,101.0,113.0,1.1,-5.3,nt,nt,nt
COc1ccc(/C=C\C(=O)NCc2ccc3c(c2)cc(C)n3C)cc1OC,4.0,70.0,69.0,3.9,1.5,nt,nt,nt
COc1ccc(CNCCC(c2ccccc2)c2ccc(OC(C)C)cc2)cc1OC (configuration not stated),22.0,151.0*,106.0,-2.1,-1.4,147.0,34.0,110.0
CN(C)/C=N/c1nc2nccc(-c3ccccc3)n2n1,-16.0,56.0,47.0*[inhibitor],0.9,1.1,93.0,-6.0,90.0
CC(C)COc1ccc(CN=C(N)N=C(N)N)cc1Cl,25.0,139.0*,106.0,-4.0,-4.3,112.0,1.0,89.0
CCN(c1ccccc1)S(=O)(=O)c1ccc(C(=O)N(CCCN(C)C)c2nc3c(C)cccc3s2)cc1,20.0,154.0*,103.0,-0.6,-3.0,166.0,31.0,110.0
Cc1nn(-c2ccccc2)c2sc(-c3nnc(SCC(=O)O)o3)cc12,3.0,98.0,101.0,2.4,-3.1,nt,nt,nt
Cc1cc(N2CCN(c3ccccc3)CC2)n2nnnc2n1,nt,nt,nt,-4.2,-2.8,nt,nt,nt
COc1ccc(S(=O)(=O)N2CCN(c3ccccn3)CC2)c(OC)c1,3.0,101.0,98.0,-2.3,-3.8,nt,nt,nt
CCOCCCNC(=O)c1cc2c(-c3ccc(Cl)cc3)nn(C)c2s1,7.0,125.0,116.0,-4.1,-2.4,nt,nt,nt
Cc1cccc(N=C2NC(=O)/C(=C/C=C/c3ccco3)S2)c1,-2.0,91.0,64.0*[inhibitor],-1.3,-2.3,84.0,-14.0,94.0
CC1(OC(=O)CCc2ccccc2)C(=O)C=C2C=C(c3ccc(C#N)cc3)N(CCN3CCOCC3)C=C2C1=O (configuration not stated),2.0,138.0*,117.0,nt,nt,104.0,1.0,101.0
CCOC(=O)c1c(/N=C/C2C(=O)CCCC2=O)sc2c1CCCC2,-6.0,95.0,100.0,1.5,-0.1,nt,nt,nt
O=C(/C=C/c1ccc(F)cc1)c1ccc(N2CCOCC2)cc1,18.0,113.0,125.0,0.2,-1.7,nt,nt,nt
CCc1c(C)nc2c(Br)cccc2c1SCCC#N,2.0,102.0,143.0*,-3.1,-1.4,102.0,-2.0,101.0
CCn1c(=O)cc(SCC(=O)Nc2ccc(Cl)cc2)c2ccccc21,-2.0,93.0,96.0,-2.1,-2.5,nt,nt,nt
FC(F)(F)c1nnc2ccc(Sc3ccccn3)nn12,-28.0,nt,1.0*[inhibitor],-3.9,-2.6,95.0,-8.0,95.0
Cc1nccn1CCc1n[nH]c(=S)n1Cc1ccccc1,7.0,103.0,102.0,2.1,-2.9,nt,nt,nt
COCCCNCCCCSc1ccc(Cl)cc1,-1.0,93.0,52.0*[inhibitor],-1.8,-1.9,104.0,4.0,101.0
Cc1ccc(NC(=O)CCn2nc(C)cc2C)cc1,10.0,139.0*,142.0*,-3.9,-4.7,101.0,1.0,100.0
CC(Sc1nc(-c2ccccc2)cs1)C(=O)Nc1ccc(Cl)cn1 (configuration not stated),1.0,111.0,149.0*,-0.4,-3.4,110.0,-1.0,105.0
CC1CN(c2cc3nccnc3cc2F)CC(C)O1 (configuration not stated),-1.0,96.0,98.0,-1.9,-1.8,nt,nt,nt
CCc1c(C)nc2ncnn2c1N1CCCC(C(=O)NCCc2ccccc2)C1 (configuration not stated),4.0,107.0,103.0,-1.8,-1.6,nt,nt,nt
SMILES,MEKK2 mut-MEK5,MEKK2wt PB1 HTS,MEKK3 PB1 HTS,VIM-2 inhibitor,IMP-1 inhibitor,MEKK2wt confirm,MEKK2mut confirm,MEKK3 confirm
CC(=O)OCCNc1cc(SCc2ccco2)c2nonc2c1[N+](=O)[O-],1.0,113.0,146.0*,5.0,1.5,107.0,6.0,106.0
CCNC(=S)N(CCc1c(C)[nH]c2ccc(Cl)cc12)Cc1cccnc1,29.0*,127.0,106.0,-1.3,-1.8,118.0,10.0,104.0
CN(C)c1ccc(/C=C/C(=O)c2cccc(Br)c2)cc1,-1.0,63.0*[inhibitor],93.0,5.9,8.3*,67.0,-21.0,92.0
CCCCNC(=S)Nc1ccc2nc(N3CCN(CC)CC3)cc(C)c2c1,27.0*,139.0*,111.0,0.1,-3.1,144.0,30.0,109.0
Cc1ccc(S(=O)(=O)N2CCC(C(=O)NCCN3CCCCCC3)CC2)cc1,34.0*,170.0*,96.0,-1.6,-3.0,121.0,7.0,94.0
CCOC(=O)c1c(C)[nH]c(C)c1S(=O)(=O)NC1CCN(C(=O)OCC)CC1,4.0,104.0,100.0,-6.0,-2.5,nt,nt,nt
Cc1c(N2C(=O)C(=O)/C(=C(/O)c3ccccc3)C2c2ccc(F)cc2)c(=O)n(-c2ccccc2)n1C (configuration not stated),17.0,112.0,102.0,-1.2,-1.5,nt,nt,nt
COc1ccc(CCNC(=O)CSc2nnc(Cn3c(=O)sc4ccccc43)n2C)cc1OC,7.0,112.0,106.0,0.4,-1.6,nt,nt,nt
CCOc1cc(CNCCc2ccc(S(N)(=O)=O)cc2)ccc1OCc1ccccc1,1.0,126.0,83.0,0.3,-0.4,nt,nt,nt
O=C(O)c1cccnc1SC1CC(=O)N(c2ccccc2)C1=O (configuration not stated),33.0,117.0,128.0*,-0.6,5.2*,95.0,-7.0,96.0
O=c1[nH]c2cc3c(cc2cc1CN(Cc1nnnn1C1CCCC1)C1CCCC1)OCCO3,-7.0,91.0,98.0,0.6,-2.8,nt,nt,nt
Cc1ccccc1CCN(C(=O)Cn1nnc2ccccc21)C(C(=O)NC(C)(C)C)c1ccsc1 (configuration not stated),-14.0,81.0,76.0*[inhibitor],-1.1,-1.8,100.0,2.0,99.0
Clc1ccc(OCc2nnnn2-c2ccccc2)cc1,3.0,86.0,87.0,-1.4,-3.9,nt,nt,nt

# Assay outcomes: PubChem BioAssay, several laboratories
